# Measurements from ChEMBL document CHEMBL1130233, “N6-cyclopentyl-3'-substituted-xylofuranosyladenosines: a new class of non-xanthine adenosine A1 receptor antagonists” (J Med Chem, 1997).
# How the values were obtained:
# [1] = molecular target: T1, Adenosine receptor A1 (Rattus norvegicus) (UniProt P25099); assay: GTP shift ratio of the apparent Ki values in the presence and absence of GTP.
# T1 sequence (whole entry): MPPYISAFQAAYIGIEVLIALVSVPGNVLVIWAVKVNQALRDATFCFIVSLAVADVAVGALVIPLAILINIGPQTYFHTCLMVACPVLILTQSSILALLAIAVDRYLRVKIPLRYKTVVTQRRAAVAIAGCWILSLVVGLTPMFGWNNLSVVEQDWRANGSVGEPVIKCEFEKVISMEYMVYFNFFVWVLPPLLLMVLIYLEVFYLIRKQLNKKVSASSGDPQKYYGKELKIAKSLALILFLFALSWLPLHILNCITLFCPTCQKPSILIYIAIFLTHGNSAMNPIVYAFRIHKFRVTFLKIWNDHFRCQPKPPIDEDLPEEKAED
# In short: (§1)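 Rat cerebral cortex membranes were used for displacement of the tritiated antagonist [3H]DPCPX. Assays were run with and without 1 mM GTP, and Ki values were derived from the displacement data. GTP shift is the apparent Ki with GTP divided by the apparent Ki without GTP. There were three or four independent experiments, each in duplicate.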
# [2] = molecular target: Adenosine receptor A2a (Rattus norvegicus) (UniProt P30543); assay: Affinity for adenosine A2a receptor of rat striatal membrane using [3H]-CGS- 21680 at 10e-5 M
# Sequence of Adenosine receptor A2a (Rattus norvegicus) (P30543 whole entry): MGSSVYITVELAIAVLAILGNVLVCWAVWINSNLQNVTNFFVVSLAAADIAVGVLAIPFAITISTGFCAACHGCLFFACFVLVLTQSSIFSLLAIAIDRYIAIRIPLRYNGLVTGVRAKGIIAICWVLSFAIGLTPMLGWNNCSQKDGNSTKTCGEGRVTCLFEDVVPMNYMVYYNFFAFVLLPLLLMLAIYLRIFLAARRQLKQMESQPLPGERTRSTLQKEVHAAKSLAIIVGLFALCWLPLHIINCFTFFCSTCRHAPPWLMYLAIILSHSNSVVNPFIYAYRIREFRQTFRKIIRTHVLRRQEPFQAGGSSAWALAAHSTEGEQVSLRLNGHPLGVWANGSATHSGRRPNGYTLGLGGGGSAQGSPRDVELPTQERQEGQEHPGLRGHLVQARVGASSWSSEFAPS
# In short: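 On rat striatal membranes with [3H]CGS 21680 as radioligand, the value is the percentage of radioligand still bound to the receptor in the presence of 10⁻⁵ M test ligand.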
# [3] = molecular target: T2, Adenosine receptor A1 (Rattus norvegicus, UniProt P25099); assay: Affinity for adenosine A1 receptor was determined, in the presence of GTP in rat brain cortex; type: tissue-based; in short: as §1
# T2 sequence (P25099 whole entry): T1 sequence (whole entry)
# [4] = molecular target: T2, Adenosine receptor A1; assay: Affinity for adenosine A1 receptor was determined, in the absence of GTP in rat cortical membrane.; type: cell membranes
# In short: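 Rat cerebral cortex membranes were used for displacement of the tritiated antagonist [3H]DPCPX. GTP shift is the apparent Ki with GTP divided by the apparent Ki without GTP. There were three or four independent experiments, each in duplicate.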
# [5] = molecular target: Adenosine receptor A2a (Rattus norvegicus, UniProt P30543); assay: Affinity for adenosine A2a receptor was determined on rat striatal membrane using [3H]-CGS- 21680 as radioligand; design: species or system Striatum
# Sequence of Adenosine receptor A2a (P30543 whole entry): as above
# In short: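 Rat striatal membranes were used for displacement of [3H]CGS 21680 as radioligand, and Ki values were derived from the displacement data. There were three or four independent experiments, each performed in duplicate.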
Ratio [1],percent radioligand bound [2] [%],Ki [3] [nM],Ki [4] [nM],Ki [5] [nM],SMILES
0.95,50,770,850,–,O=C(Cc1ccccc1)N[C@H]1C(CO)OC(n2cnc3c(NC4CCCC4)ncnc32)C1O (stereo partly drawn)
0.73,–,5740,7840,4660,Nc1ncnc2c1ncn2C1OC(CO)[C@H](NC(=O)CCCCc2ccccc2)C1O (stereo partly drawn)
0.84,–,68,83,790,Cc1ccc(C(=O)N[C@H]2C(CO)OC(n3cnc4c(NC5CCCC5)ncnc43)C2O)cc1 (stereo partly drawn)
1.4,–,11200,8470,2410,[N-]=[N+]=N[C@@H]1[C@@H](O)[C@H](n2cnc3c(NC4CCCC4)ncnc32)O[C@@H]1CO
0.8,74,150,190,–,O=C(CCCC1CCCCC1)N[C@H]1C(CO)OC(n2cnc3c(NC4CCCC4)ncnc32)C1O (stereo partly drawn)
0.77,–,130,200,770,COc1ccc(C(=O)N[C@H]2C(CO)OC(n3cnc4c(NC5CCCC5)ncnc43)C2O)cc1 (stereo partly drawn)
2.1,–,–,–,–,Nc1ncnc2c1ncn2[C@@H]1O[C@H](CO)C[C@H]1O
4.3,–,–,–,–,OC[C@@H]1C[C@@H](O)[C@H](n2cnc3c(NC4CCCC4)ncnc32)O1
1.1,–,11100,10900,2470,"Nc1ncnc2c1ncn2[C@@H]1OC(CO)[C@H](NC(=O)c2ccccc2)[C@H]1O (single isomer, unassigned)"
0.8,–,–,–,2760,"O=C(N[C@H]1C(CO)O[C@@H](n2cnc3c(NC4CCCC4)ncnc32)[C@@H]1O)c1ccccc1 (single isomer, unassigned)"
0.75,–,2680,3590,1770,"Nc1ncnc2c1ncn2[C@@H]1OC(CO)[C@H](NC(=O)CCCC2CCCCC2)[C@H]1O (single isomer, unassigned)"
0.74,–,12600,–,11800,"Nc1ncnc2c1ncn2[C@@H]1OC(CO)[C@H](NC(=O)CCOc2ccccc2)[C@H]1O (single isomer, unassigned)"
0.99,–,350,370,7940,"O=C(CCc1ccccc1)N[C@H]1C(CO)O[C@@H](n2cnc3c(NC4CCCC4)ncnc32)[C@@H]1O (single isomer, unassigned)"
0.94,–,100,130,650,"O=C(CCCc1ccccc1)N[C@H]1C(CO)O[C@@H](n2cnc3c(NC4CCCC4)ncnc32)[C@@H]1O (single isomer, unassigned)"
0.87,–,81,110,580,"O=C(N[C@H]1C(CO)O[C@@H](n2cnc3c(NC4CCCC4)ncnc32)[C@@H]1O)c1ccc(Cl)cc1 (single isomer, unassigned)"
0.73,–,–,–,2020,"O=C(N[C@H]1C(CO)O[C@@H](n2cnc3c(NC4CCCC4)ncnc32)[C@@H]1O)c1ccc(Cl)c(Cl)c1 (single isomer, unassigned)"
0.91,–,740,820,6850,"O=C(N[C@H]1C(CO)O[C@@H](n2cnc3c(NC4CCCC4)ncnc32)[C@@H]1O)c1ccc([N+](=O)[O-])cc1 (single isomer, unassigned)"
0.83,–,200,240,4230,"O=C(CCCCc1ccccc1)N[C@H]1C(CO)O[C@@H](n2cnc3c(NC4CCCC4)ncnc32)[C@@H]1O (single isomer, unassigned)"
0.73,–,–,–,3680,"Cc1ccc(C(=O)N[C@H]2C(CO)O[C@@H](n3cnc4c(NC5CCCC5)ncnc43)[C@@H]2O)cc1C (single isomer, unassigned)"
